Data on three compounds can be found in ChEMBL document CHEMBL1240328, “Selective compounds define Hsp90 as a major inhibitor of apoptosis in small-cell lung cancer” (Nat Chem Biol, 2007).

The structures appear in SMILES notation. Activity calls are given as the source filed them.

The term inhibition denotes how much of the control response was suppressed.

For test [1], the target named is Heat shock protein HSP 90-beta (Homo sapiens) (UniProt P08238). Briefly: Inhibition of HSP90-mediated antiapoptotic activity in human NCI-H526 cells assessed as induction of Akt degradation at 50 uM after 24 hrs by Western blot analysis. In kind it is cell-based. (A western blot detects proteins with antibodies after separation by electrophoresis.)
The target is the same in test [2]. Briefly: Inhibition of HSP90-mediated antiapoptotic activity in human NCI-H526 cells assessed as reduction in BAD phosphorylation at 50 uM after 24 hrs by Western blot analysis. In kind it is cell-based.
The target is the same in test [3]. Kind of test: Inhibition of HSP90-mediated antiapoptotic activity in human SKBR3 cells assessed as induction of cell growth arrest at 50 uM after 24 hrs by propidium iodide staining-based flow cytometry. To be noted: SK-BR-3.
Test [4] has the same target. Kind of test: Inhibition of HSP90-mediated antiapoptotic activity in human MCF7 cells assessed as induction of cell growth arrest at 50 uM after 24 hrs by propidium iodide staining-based flow cytometry. For orientation: A flow cytometer gives signals particle by particle.
Test [5] has the same target. Briefly: Inhibition of HSP90-mediated antiapoptotic activity in human SKBR3 cells assessed as induction of PARP cleavage at 50 uM after 24 hrs by Western blot analysis. The test is classed as cell-based. To be noted: SK-BR-3. In a few lines: (§1)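 SKBr3 cells at 60–70% confluence were exposed to drug or DMSO vehicle. Lysis was in 50 mM Tris pH 7.4, 150 mM NaCl, 1% NP-40, with protein measured by BCA. Lysates of 20–100 µg were run on SDS-PAGE, blotted to nitrocellulose, probed with primary antibodies and detected with a peroxidase-conjugated secondary (1:5,000). Loading was checked with β-actin or PI(3)K p85.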

The target is the same in test [6]. Kind of test: Inhibition of HSP90-mediated antiapoptotic activity in human SKBR3 cells assessed as induction of caspase-3 cleavage at 400 uM after 24 hrs by Western blot analysis. The test is classed as cell-based. Conditions: SK-BR-3. In a few lines: as §1
The target is the same in test [7]. Kind of test: Inhibition of HSP90-mediated antiapoptotic activity in human MCF7 cells assessed as induction of caspase-3 cleavage at 50 uM after 24 hrs by Western blot analysis. The test is classed as cell-based.
Test [8] shares this target. Briefly: Inhibition of HSP90-mediated antiapoptotic activity in human MCF7 cells assessed as induction of caspase-9 cleavage at 50 uM after 24 hrs by Western blot analysis. In kind it is cell-based.
Test [9] has the same target. Kind of test: Inhibition of HSP90-mediated antiapoptotic activity in human MCF7 cells assessed as induction of PARP cleavage at 50 uM after 24 hrs by Western blot analysis. In kind it is cell-based.
Test [10] concerns SK-BR-3. Briefly: Inhibition of HSP70-mediated antiapoptotic activity in human SKBR3 cells assessed as induction of cell growth arrest after 72 hrs by propidium iodide staining-based flow cytometry.
For test [11], the system named is SK-BR-3. Briefly: Inhibition of HSP70-mediated antiapoptotic activity in human SKBR3 cells assessed as increase in caspase-3 activity after 24 hrs by Western blot analysis. In kind it is cell-based.
For test [12], the system named is SK-BR-3. Kind of test: Inhibition of HSP70-mediated antiapoptotic activity in human SKBR3 cells assessed as induction of caspase-3 cleavage after 24 hrs by Western blot analysis. In kind it is cell-based. In a few lines:
(§2)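 SKBr3 cells were treated for 24 h. Lysates were probed by western blot for caspase-3 and PARP cleavage. Apaf-1 complexes were pulled down with Apaf-1 antibody (with control IgG) and immunoblotted.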

Test [13] relates to SK-BR-3. Briefly: Inhibition of HSP70-mediated antiapoptotic activity in human SKBR3 cells assessed as induction of PARP cleavage after 24 hrs by Western blot analysis. In kind it is cell-based. In a few lines: as §2
For test [14], the system named is SK-BR-3. Kind of test: Inhibition of HSP70-mediated antiapoptotic activity in human SKBR3 cells assessed as release of Apaf-1 from chaperon complex after 24 hrs by Western blot analysis. The test is classed as cell-based. In a few lines: as §2
For test [15], the system named is NCI-H526. Briefly: Inhibition of HSP70-mediated antiapoptotic activity in human NCI-H526 cells assessed as induction of caspase-3 cleavage after 24 hrs by Western blot analysis. In kind it is cell-based. In a few lines:
(§3)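 NCI-H526 cells were treated for 24 h. PARP and caspase-3 cleavage were read by western blot of lysates in Tris/NaCl/NP-40 buffer. Apaf-1 complexes were immunoprecipitated with Apaf-1 antibody, using control IgG, then blotted.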

Test [16] has as its system NCI-H526. Briefly: Inhibition of HSP70-mediated antiapoptotic activity in human NCI-H526 cells assessed as induction of PARP cleavage after 24 hrs by Western blot analysis. The test is classed as cell-based. In a few lines:
as §3

Test [17] concerns NCI-H526. Kind of test: Inhibition of HSP70-mediated antiapoptotic activity in human NCI-H526 cells assessed as release of Apaf-1 from chaperon complex after 24 hrs by Western blot analysis. In kind it is cell-based. In a few lines: as §3
Test [18] deals with RAC-alpha serine/threonine-protein kinase (Homo sapiens) (UniProt P31749). To be noted: NCI-H526, 50 uM.
The target of test [19] is Heat shock protein HSP 90-beta (Homo sapiens) (UniProt P08238). Briefly: Binding affinity to HSP90 in human NCI-H526 cells after 24 hrs by fluorescence polarization assay. In kind it is cell-based. On the technique in general: In fluorescence polarisation assays a small probe gives low polarisation when free and higher when bound to something large.
Test [20] has the same target. Kind of test: Binding affinity to HSP90 in human NCI-N417 cells after 24 hrs by fluorescence polarization assay. The test is classed as cell-based. To be noted: NCI-H417.
Test [21] has the same target. Kind of test: Binding affinity to HSP90 in human NCI-H146 cells after 24 hrs by fluorescence polarization assay. The test is classed as cell-based.
For test [22] the target is unchanged. Briefly: Binding affinity to HSP90 in human NCI-H187 cells after 24 hrs by fluorescence polarization assay.
Test [23] shares this target. Kind of test: Binding affinity to HSP90 in human NCI-H209 cells after 24 hrs by fluorescence polarization assay. The test is classed as cell-based.
Test [24] shares this target. Briefly: Binding affinity to HSP90 in human NCI-H510 cells after 24 hrs by fluorescence polarization assay. In kind it is cell-based.
The target is the same in test [25]. Kind of test: Binding affinity to HSP90 in human NCI-H69 cells after 24 hrs by fluorescence polarization assay.
The target is the same in test [26]. Briefly: Inhibition of HSP90-mediated proliferation of human NCI-H526 cells at 1 to 3 uM after 72 to 96 hrs by sulforhodamine B assay. The test is classed as cell-based.
Test [27] shares this target. Briefly: Inhibition of HSP90-mediated proliferation of human NCI-N417 cells at 1 to 3 uM after 72 to 96 hrs by sulforhodamine B assay. Conditions: NCI-H417. The test is classed as cell-based.
Test [28] has the same target. Kind of test: Inhibition of HSP90-mediated proliferation of human NCI-H146 cells at 1 to 3 uM after 72 to 96 hrs by sulforhodamine B assay. In kind it is cell-based.
Test [29] shares this target. Briefly: Inhibition of HSP90-mediated proliferation of human NCI-H187 cells at 1 to 3 uM after 72 to 96 hrs by sulforhodamine B assay. In kind it is cell-based.
Test [30] shares this target. Briefly: Inhibition of HSP90-mediated proliferation of human NCI-H209 cells at 1 to 3 uM after 72 to 96 hrs by sulforhodamine B assay. The test is classed as cell-based.
Test [31] has the same target. Kind of test: Inhibition of HSP90-mediated proliferation of human NCI-H510 cells at 1 to 3 uM after 72 to 96 hrs by sulforhodamine B assay. The test is classed as cell-based.
Test [32] shares this target. Kind of test: Inhibition of HSP90-mediated proliferation of human NCI-H69 cells at 1 to 3 uM after 72 to 96 hrs by sulforhodamine B assay. The test is classed as cell-based.
Test [33] shares this target. Briefly: Binding affinity to HSP90 in human SKBR3 cells after 24 hrs by fluorescence polarization assay. To be noted: SK-BR-3.
The target is the same in test [34]. Briefly: Inhibition of HSP90-mediated antiapoptotic activity in human NCI-H526 cells assessed as increase in apoptotic cell population at 0.2 to 1 uM after 72 hrs by FACS analysis relative to control. In kind it is cell-based.
Test [35] has the same target. Kind of test: Inhibition of HSP90-mediated antiapoptotic activity in human NCI-N417 cells assessed as increase in apoptotic cell population at 0.2 to 1 uM after 96 hrs by FACS analysis relative to control. The test is classed as cell-based.
Test [36] has the same target. Briefly: Inhibition of HSP90-mediated antiapoptotic activity in human NCI-H146 cells assessed as increase in apoptotic cell population at 0.2 to 1 uM after 96 hrs by FACS analysis relative to control. The test is classed as cell-based.
The target is the same in test [37]. Kind of test: Inhibition of HSP90-mediated antiapoptotic activity in human NCI-H187 cells assessed as increase in apoptotic cell population at 0.2 to 1 uM after 72 hrs by FACS analysis relative to control. In kind it is cell-based.
Test [38] shares this target. Kind of test: Inhibition of HSP90-mediated antiapoptotic activity in human NCI-H209 cells assessed as increase in apoptotic cell population at 0.2 to 1 uM after 96 hrs by FACS analysis relative to control. The test is classed as cell-based.
Test [39] has the same target. Kind of test: Inhibition of HSP90-mediated antiapoptotic activity in human NCI-H510 cells assessed as increase in apoptotic cell population at 0.2 to 1 uM after 96 hrs by FACS analysis relative to control. The test is classed as cell-based.
The target is the same in test [40]. Kind of test: Inhibition of HSP90-mediated antiapoptotic activity in human NCI-H69 cells assessed as increase in apoptotic cell population at 0.2 to 1 uM after 72 hrs by FACS analysis relative to control. The test is classed as cell-based.
Test [41] has the same target. Briefly: Inhibition of HSP90 in chemo-resistant human H69AR cells at 100 uM after 24 hrs by fluorescence polarization assay. In kind it is cell-based. In a few lines: (§4)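 Competitive fluorescence polarization in lysates of H69AR, SKI-AC3 and WBA cells, prepared in HFB buffer pH 7.3 and normalized to Hsp90. Tracer was 3 nM Cy3B-geldanamycin, with incubation for 24 h at 4 °C. EC50 was defined as 50% tracer displacement.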

The target is the same in test [42]. Kind of test: Inhibition of HSP90 in chemo-resistant human SKI-AC3 cells at 100 uM after 24 hrs by fluorescence polarization assay. The test is classed as cell-based. In a few lines: as §4
For test [43] the target is unchanged. Briefly: Inhibition of HSP90 in chemo-resistant human WBA cells at 100 uM after 24 hrs by fluorescence polarization assay. The test is classed as cell-based. In a few lines: as §4
Test [44] shares this target. Briefly: Inhibition of HSP90-mediated antiapoptotic activity in human H69AR cells assessed as induction of cell growth arrest at 10 after 96 hrs by propidium iodide staining-based flow cytometry.
Test [45] has the same target. Briefly: Inhibition of HSP90-mediated antiapoptotic activity in human SKI-AC3 cells assessed as induction of cell growth arrest at 10 after 96 hrs by propidium iodide staining-based flow cytometry.
For test [46] the target is unchanged. Kind of test: Inhibition of HSP90-mediated antiapoptotic activity in human WBA cells assessed as induction of cell growth arrest at 10 after 96 hrs by propidium iodide staining-based flow cytometry.
For test [47] the target is unchanged. Kind of test: Inhibition of HSP90-mediated proliferation of human SKBR3cells after 72 hrs by sulforhodamine B assay.

Chain of Heat shock protein HSP 90-beta (Homo sapiens) (P08238 whole entry): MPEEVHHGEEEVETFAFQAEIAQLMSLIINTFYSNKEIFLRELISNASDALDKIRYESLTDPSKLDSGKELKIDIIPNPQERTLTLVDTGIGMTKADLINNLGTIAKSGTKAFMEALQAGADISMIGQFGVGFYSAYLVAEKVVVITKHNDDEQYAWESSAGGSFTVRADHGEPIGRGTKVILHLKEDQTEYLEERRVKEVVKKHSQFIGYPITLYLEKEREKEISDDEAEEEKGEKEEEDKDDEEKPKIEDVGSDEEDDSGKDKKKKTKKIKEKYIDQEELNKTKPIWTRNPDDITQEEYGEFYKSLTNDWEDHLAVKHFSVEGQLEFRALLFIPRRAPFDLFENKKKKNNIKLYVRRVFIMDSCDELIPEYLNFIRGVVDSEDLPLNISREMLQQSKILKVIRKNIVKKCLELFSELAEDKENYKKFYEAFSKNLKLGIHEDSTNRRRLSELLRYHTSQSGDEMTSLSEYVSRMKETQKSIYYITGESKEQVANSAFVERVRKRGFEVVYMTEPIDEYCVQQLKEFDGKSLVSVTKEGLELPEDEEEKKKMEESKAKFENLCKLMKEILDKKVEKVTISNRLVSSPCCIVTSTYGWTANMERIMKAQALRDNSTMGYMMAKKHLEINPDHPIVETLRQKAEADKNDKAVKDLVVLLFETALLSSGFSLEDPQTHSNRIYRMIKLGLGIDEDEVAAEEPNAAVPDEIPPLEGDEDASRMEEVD
Chain of RAC-alpha serine/threonine-protein kinase (Homo sapiens) (P31749 whole entry): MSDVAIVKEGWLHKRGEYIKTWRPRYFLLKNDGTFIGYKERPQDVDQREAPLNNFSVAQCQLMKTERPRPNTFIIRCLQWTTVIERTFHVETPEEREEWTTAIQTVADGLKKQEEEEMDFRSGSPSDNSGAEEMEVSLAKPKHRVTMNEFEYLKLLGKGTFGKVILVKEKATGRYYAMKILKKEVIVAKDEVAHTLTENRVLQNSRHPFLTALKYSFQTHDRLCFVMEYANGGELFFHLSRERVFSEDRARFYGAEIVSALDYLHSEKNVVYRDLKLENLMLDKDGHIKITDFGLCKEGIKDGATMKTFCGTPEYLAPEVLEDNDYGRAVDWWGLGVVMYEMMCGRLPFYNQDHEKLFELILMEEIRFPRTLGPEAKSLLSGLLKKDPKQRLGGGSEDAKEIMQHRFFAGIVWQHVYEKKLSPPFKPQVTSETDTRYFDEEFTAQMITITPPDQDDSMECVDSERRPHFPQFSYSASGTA

Consider `CCCCCCN(C(=O)CCCCCN1C(=O)NC(c2ccc(-c3ccccc3)cc2)C(C(=O)OCc2ccccc2)=C1C)C(C(=O)NCCCC)c1ccc(OCC(=O)OC)c(C(=O)OC)c1` (configuration not stated), for which the outcome in test [1], in test [3], in test [4], in test [5], in [6] and in [7] was Active. Also, the outcome in test [8] and in test [9] was Active. Moreover, the inhibition entry in test [2], in test [10], in test [11], in [12] and in test [13] was “Active” throughout. In addition, the inhibition entry in test [14], in test [15], in test [16] and in test [17] was “inactive” each time.
`O=c1[nH]c2ccccc2n1C1CCN(Cc2ccc(-c3nc4cc5[nH]cnc5cc4nc3-c3ccccc3)cc2)CC1`: the inhibition entry in [18] is “Active”.
Consider `C#CCCCn1c(Sc2cc3c(cc2Br)OCO3)nc2c(N)ncnc21`, for which the outcome in test [19], in test [20], in test [21], in test [22], in [23] and in test [24] was Active. Besides, the result in [25], in test [33], in [44], in test [45] and in [46] was Active. The inhibition in [26], in test [27], in test [28], in test [29], in test [30] and in test [31] was 50% throughout. Also, the inhibition in test [32] came out at 50%. The fold change (FC) in [34], in [35], in test [36], in [37], in test [38] and in test [39] was 2 throughout. Also, in test [40], the fold change (FC) was 2. In addition, the inhibition entry in test [41], in test [42], in test [43] and in [47] was “Active” each time.
